Reference: ChEMBL document CHEMBL2380244, “Optimized chemical probes for REV-ERBα” (J Med Chem, 2013)
Calls of active or inactive are those of the source. The calls are words filed in the database; no cut-off is given here.

What was measured:
[1] = biological target: T1, Nuclear receptor subfamily 1 group D member 1 (Homo sapiens) (UniProt P20393); assay: Agonist activity at REV-ERBalpha in human U2OS cells assessed as delay of peak of second cycle at 20 uM by luciferase reporter gene assay relative to DMSO-treated control; assay type: cell-based
T1 sequence (whole entry): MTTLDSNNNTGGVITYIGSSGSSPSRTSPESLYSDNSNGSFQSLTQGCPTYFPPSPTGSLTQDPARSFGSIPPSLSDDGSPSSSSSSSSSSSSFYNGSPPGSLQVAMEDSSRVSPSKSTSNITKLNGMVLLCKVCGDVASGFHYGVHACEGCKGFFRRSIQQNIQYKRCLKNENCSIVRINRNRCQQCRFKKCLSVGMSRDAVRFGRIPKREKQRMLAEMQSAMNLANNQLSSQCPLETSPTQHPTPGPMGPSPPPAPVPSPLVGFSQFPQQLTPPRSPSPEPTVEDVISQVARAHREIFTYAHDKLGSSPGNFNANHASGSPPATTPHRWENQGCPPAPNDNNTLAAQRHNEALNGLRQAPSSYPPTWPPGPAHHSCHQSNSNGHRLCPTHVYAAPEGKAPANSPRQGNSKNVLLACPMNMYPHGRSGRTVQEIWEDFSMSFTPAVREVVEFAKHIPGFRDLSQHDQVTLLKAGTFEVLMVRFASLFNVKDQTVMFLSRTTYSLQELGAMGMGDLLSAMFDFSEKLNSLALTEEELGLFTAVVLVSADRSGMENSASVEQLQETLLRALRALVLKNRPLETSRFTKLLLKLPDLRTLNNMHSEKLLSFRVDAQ
In short: (§1)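 U2OS cells stably carrying a mouse Bmal1-promoter luciferase reporter (hygromycin-selected clone) seeded at confluence in 384-well format. Rhythms synchronized by media change and checked over 48 h. Compound added, then bioluminescence recorded in real time every 20 min for 72 h in a temperature-controlled luminometer. Cells then washed and recovery oscillations in full growth medium monitored as a toxicity counter-screen.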

[2] = biological target: T1, Nuclear receptor subfamily 1 group D member 1 (Homo sapiens); assay: Agonist activity at REV-ERBalpha in human U2OS cells assessed as suppression of BMAL1 expression at 20 uM after 40 hrs by luciferase reporter gene assay relative to DMSO-treated control; assay type: cell-based; in short: as §1
Homo sapiens = species on record: Homo sapiens; assay: Selectivity ratio of IC50 for LXRalpha (unknown origin) to EC50 for biotinylated REV-ERBalpha (unknown origin)
[3] = biological target: T2, Oxysterols receptor LXR-alpha (Homo sapiens, UniProt Q13133); assay: Binding affinity to LXRalpha (unknown origin) by radioligand displacement assay
T2 sequence (Q13133 whole entry): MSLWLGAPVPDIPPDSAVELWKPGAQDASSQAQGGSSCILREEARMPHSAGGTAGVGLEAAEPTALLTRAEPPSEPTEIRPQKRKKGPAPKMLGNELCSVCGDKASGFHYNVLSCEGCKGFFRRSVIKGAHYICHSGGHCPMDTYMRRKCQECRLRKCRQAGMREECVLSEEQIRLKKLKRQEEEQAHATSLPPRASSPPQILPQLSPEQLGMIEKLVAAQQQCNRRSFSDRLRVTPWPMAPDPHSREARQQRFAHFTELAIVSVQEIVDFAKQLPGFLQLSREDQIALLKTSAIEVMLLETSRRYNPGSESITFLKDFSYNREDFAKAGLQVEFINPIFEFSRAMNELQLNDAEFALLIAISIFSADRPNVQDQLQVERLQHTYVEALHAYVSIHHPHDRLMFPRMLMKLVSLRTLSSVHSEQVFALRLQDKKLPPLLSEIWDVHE

[4] = biological target: T3, Nuclear receptor subfamily 1 group D member 1 (Homo sapiens, UniProt P20393); assay: Agonist activity at biotinylated REV-ERBalpha (unknown origin) assessed as increase in biotinylated NCOR peptide recruitment after 1 hr by FRET assay
T3 sequence (P20393 whole entry): T1 sequence (whole entry)
In short: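 TR-FRET: 20 nM biotinylated REV-ERBα pre-complexed with 10 nM APC-streptavidin, excess biotin added, then mixed with 20 nM biotinylated NCOR1 on 10 nM Eu-streptavidin. MOPS pH 7.5 buffer with NaF, CHAPS, BSA and 10 mM DTT. Added to compound (serial DMSO dilutions of 10 mM stocks), 1 h at RT, Eu/APC read. Data normalized to basal and minimal HTRF, fitted to a 4-parameter logistic.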

[5] = biological target: T1, Nuclear receptor subfamily 1 group D member 1 (Homo sapiens); assay: Agonist activity at biotinylated REV-ERBalpha (unknown origin) assessed as biotinylated PGC1-beta peptide recruitment after 20 mins by Greiner assay
In short: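 Biotinylated peptides (final 20 nM) with Eu-W1024 streptavidin (final 20 nM), 20 min RT. Biotinylated REV-ERBα (20 nM) with APC-streptavidin (10 nM), 20 min RT, then 20-fold excess biotin, 15 min RT. Receptor solution added to peptide plates, Eu/APC TR-FRET read. Four wells per peptide averaged, with standard deviation.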

THP-1 = assay: Cytotoxicity against human THP1 cells assessed as cell viability measured ATP level at 10 uM after 6 hrs by celltiter-glo assay; assay type: cell-based; details: thp-1, 6 h
In short: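 THP-1 cells incubated six hours with compound. CellTiter-Glo added for 15 min, then luminescence read.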

[6] = biological target: T4, Oxysterols receptor LXR-alpha (Homo sapiens) (UniProt Q13133); assay: Agonist activity at LXRalpha in human THP1 cells assessed as effect on LPS-stimulated ABCA1 mRNA expression at 1 uM after 6 hrs by RT-qPCR analysis; assay type: cell-based; details: THP-1
T4 sequence (whole entry): T2 sequence (Q13133 whole entry)
In short: (§2)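 THP-1 cells (RPMI1640 + 10% FBS, kept at 3×10^5–8×10^5 cells/mL) stimulated with LPS 10 mcg/mL with DMSO or compound at 1 μM, in triplicate. After six hours the cells were lysed and transcripts quantified by RT-qPCR against TATA box binding protein as housekeeping gene. Groups compared by one-way ANOVA with post-hoc Dunnett's.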

[7] = biological target: T1, Nuclear receptor subfamily 1 group D member 1 (Homo sapiens); assay: Agonist activity at REV-ERBalpha in human THP1 cells assessed as downregulation of LPS-stimulated IL-6 mRNA expression at 1 uM after 6 hrs by RT-qPCR analysis; assay type: cell-based; details: THP-1; in short: as §2
[8] = biological target: T1, Nuclear receptor subfamily 1 group D member 1 (Homo sapiens); assay: Agonist activity at REV-ERBalpha in human U2OS cells assessed as suppression of BMAL1 oscillation measured for 72 hrs by luciferase reporter gene assay; assay type: cell-based; in short: as §1
[9] = biological target: T4, Oxysterols receptor LXR-alpha (Homo sapiens); assay: Agonist activity at LXRalpha in human THP1 cells assessed as upregulation of LPS-stimulated ABCA1 mRNA expression at 10 uM after 6 hrs by RT-qPCR analysis; assay type: cell-based; details: THP-1
In short: (§3)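 THP-1 cells sub-cultured in RPMI1640 with 10% FBS, stimulated with LPS 10 μg/mL in presence of DMSO or compound at 10 μM. Transcript read-out by RT-qPCR, normalized to TATA box binding protein.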

[10] = biological target: T1, Nuclear receptor subfamily 1 group D member 1 (Homo sapiens); assay: Agonist activity at REV-ERBalpha in human THP1 cells assessed as downregulation of LPS-stimulated IL-6 mRNA expression at 10 uM after 6 hrs by RT-qPCR analysis; assay type: cell-based; details: THP-1; in short: as §3

Row | TIME [1] [h] | Activity [2] [%] | Ratio IC50/EC50 (Homo sapiens) | IC50 [3] [µM] | EC50 [4] [µM] | Activity [5] | Activity [6] | Activity [7] | Activity [8] | Activity [9] | Activity [10] | SMILES | Activity (THP-1)
1 | 0 | 23 | 250 | 40 | 0.16 | – | – | – | – | – | – | Cc1ccc(CN(Cc2cccnc2)Cc2ccc([N+](=O)[O-])s2)cc1 | –
2 | 0 | 37 | 79 | 16 | 0.2 | – | inactive | Active | – | – | – | N#Cc1ccc(CN(Cc2cccnc2)Cc2ccc(F)c(F)c2)s1 | Non-toxic
3 | 0 | 27 | 10 | 6.3 | 0.63 | – | – | – | – | – | – | N#Cc1ccc(CN(Cc2cccnc2)Cc2cc(F)ccc2F)s1 | –
4 | 0 | 14 | 250 | 40 | 0.16 | – | inactive | Active | – | – | – | O=[N+]([O-])c1ccc(CN(Cc2ccc(F)cc2)Cc2cccnc2)s1 | Non-toxic
5 | 0 | 16 | 130 | 32 | 0.25 | – | – | – | – | – | – | Cc1sc(CN(Cc2ccc(Cl)cc2)Cc2cccnc2)cc1Br | –
6 | – | – | 79 | 13 | 0.16 | – | – | – | – | – | – | O=[N+]([O-])c1ccc(CN(Cc2ccc(Cl)cc2)Cc2cccnc2)s1 | –
7 | 0 | 24 | 100 | 40 | 0.4 | – | – | – | – | – | – | Clc1ccc(CN(Cc2cccnc2)Cc2cc3ccccc3s2)cc1 | –
8 | 0 | 23 | – | 20 | 0.2 | – | inactive | Active | – | – | – | N#Cc1ccc(CN(Cc2ccc(Cl)cc2)Cc2cccnc2)s1 | Non-toxic
9 | – | – | – | – | 0.2 | – | – | – | – | – | – | N#Cc1ccc(CN(Cc2ccc(F)cc2)Cc2cccnc2)s1 | –

Further lines, the compound ahead of its results:

Row | SMILES | TIME [1] [h] | Activity [2] [%] | Ratio IC50/EC50 (Homo sapiens) | IC50 [3] [µM] | EC50 [4] [µM] | Activity [5] | Activity [6] | Activity [7] | Activity [8] | Activity [9] | Activity [10] | Activity (THP-1)
10 | Clc1ccc(CN(Cc2cccnc2)Cc2sccc2-n2cccc2)cc1 | 0 | 30 | 63 | 40 | 0.63 | – | – | – | – | – | – | –
11 | COc1cccc(CN(Cc2cccnc2)Cc2ccc([N+](=O)[O-])s2)c1 | 0.5 | 42 | 25 | 10 | 0.4 | – | – | – | – | – | – | –
12 | O=[N+]([O-])c1ccc(CN(Cc2ccc(Cl)cc2)Cc2ccccc2F)s1 | 0 | 38 | 320 | 20 | 0.063 | – | – | – | – | – | – | –
13 | CCCCCNC(=O)N1CCC(CN(Cc2ccc(Cl)cc2)Cc2ccc([N+](=O)[O-])s2)C1 (stereo unspecified) [SR9011] | 1.3 | 20 | – | – | > 50 | Dose-dependent effect | – | – | – | – | – | –
14 | Cc1ccccc1CN(Cc1cccnc1)Cc1ccc([N+](=O)[O-])s1 | 0 | 37 | 160 | 32 | 0.2 | – | – | – | – | – | – | –
15 | Cc1cc(Cl)ccc1CN(Cc1ccc(Cl)cc1)Cc1ccc([N+](=O)[O-])s1 | 0 | 21 | 1260 | 63 | 0.05 | – | inactive | Active | Dose-dependent effect | – | – | Non-toxic
16 | Clc1ccc(CN(Cc2cccnc2)Cc2ncc[nH]2)cc1 | – | – | – | > 100 | > 50 | – | – | – | – | – | – | –
17 | Cc1cccc(CN(Cc2cccnc2)Cc2ccc([N+](=O)[O-])s2)c1 | 0.8 | 41 | 130 | 25 | 0.2 | – | – | – | – | – | – | –
18 | O=[N+]([O-])c1ccc(CN(Cc2ccccc2)Cc2ccc(Cl)cc2)s1 | – | – | > 1000 | > 100 | 0.1 | – | – | – | – | – | – | –
19 | CC(C)(C)OC(=O)CN(Cc1ccc(Cl)cc1)Cc1ccc([N+](=O)[O-])s1 [GSK-4112] | 0 | 6 | 10 | 5 | 0.5 | Dose-dependent effect | – | – | – | Active | Active | –
20 | N#Cc1ccc(CN(Cc2cccnc2)Cc2ccccc2F)s1 | 0 | 6 | – | 32 | > 50 | – | – | – | – | – | – | –
21 | COc1ccc(CN(Cc2cccnc2)Cc2ccc(C#N)s2)cc1 | – | – | > 160 | > 100 | 0.63 | – | – | – | – | – | – | –
22 | Clc1ccc(CN(Cc2cccnc2)Cc2nccs2)cc1 | – | – | – | 50 | > 50 | – | – | – | – | – | – | –
23 | COc1ccc(CN(Cc2cccnc2)Cc2ccc([N+](=O)[O-])s2)cc1 | – | – | 160 | 32 | 0.2 | – | – | – | – | – | – | –
24 | CCOC(=O)N1CCC(CN(Cc2ccc(Cl)cc2)Cc2ccc([N+](=O)[O-])s2)C1 (stereo unspecified) | 1.3 | 14 | – | – | – | Dose-dependent effect | – | – | – | – | – | –
25 | CC(C)CCN(Cc1ccc(Cl)cc1)Cc1ccc([N+](=O)[O-])s1 | 0 | 21 | 100 | 16 | 0.16 | – | – | – | – | – | – | –
26 | O=[N+]([O-])c1ccc(CN(Cc2cccnc2)Cc2cccc(C(F)(F)F)c2)s1 | – | – | 40 | 16 | 0.4 | – | – | – | – | – | – | –
